PAX8 inh HTS = inhibitors of PAX8-driven TPO luciferase reporter, primary screen, RMG-I cells, single concentration; inhibition, % at 12.6 µM; hit rate 1.2% among 360,000; AID 652154, 2013; SteadyGlo, 24 h;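 active = mean replicate inhibition at least 60% with every replicate also reaching 60%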;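 note: luciferase light reporting Pax8 driven TPO promoter activity; plate controls were median of neutral control wells for no effect and mitoxantrone controls for full effect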
EWS-Fli inh = EWS/Fli-driven NR0B1 reporter inhibitors, primary screen, A673 cells, NR0B1 luciferase, luminescence, MLPCN library; viability-normalised; hit rate 0.67% among 350,000; inhibition, % at 12.6 µM;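 active = mean inhibition of at least 50% after viability correction, with every replicate also passing that limit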;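 note: firefly luciferase signal divided by Alamar Blue viability fluorescence both relative to DMSO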
FGF22 binding-1 = binders of human FGF22 protein, primary screen, FGF22 synaptogenesis inhibitor project, biophysical, thermal shift, single point; Fibroblast growth factor 22 (Homo sapiens), Q9HCT0; recombinant FGF22 thermal shift, SYPRO orange fluorescence; percent of sucrose octasulfate shift, DMSO zero; activity (Tm shift, normalised), % at 9.99 µM; hit rate 1.5% among 340,000; AID 651658, 2012;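 active = mean Tm shift, scaled 0 neutral to 100 positive control, at about 1.3% or above, every replicate too, limit read from the data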
Target sequence (Q9HCT0 whole entry, looked up): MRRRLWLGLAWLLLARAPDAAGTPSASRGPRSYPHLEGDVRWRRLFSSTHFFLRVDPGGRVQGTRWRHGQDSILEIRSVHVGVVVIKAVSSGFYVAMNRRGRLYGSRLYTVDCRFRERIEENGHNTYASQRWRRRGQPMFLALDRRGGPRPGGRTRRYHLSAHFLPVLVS
PGC1a acetyl inh = inhibitors of PGC1a acetylation signal, primary screen, cell-based, U2OS, AlphaScreen, inhibitor mode | hit rate 0.17% among 350,000 | inhibition, % at 15.6 µM | AlphaScreen anti-acetyl-lysine; with virally co-expressed GCN5 acetyltransferase | AID 651687, 2012;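 active = every replicate shows inhibition of at least 40%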;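 note: 0% = neutral control wells and 100% = positive control wells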
FN deposition inh = inhibitors of fibronectin matrix deposition, primary screen, AH1F cells, Alexa488-fibronectin fluorescence, plate reader | hit rate 0.086% among 350,000 | AH1F fibroblasts, overnight | AID 743247, 2014 | inhibition, % at 12.6 µM;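 active = mean inhibition across replicates of 30% or more, regardless of how many single replicates reach that level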;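 note: positive control wells lacked labelled fibronectin entirely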
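Material: AH1F fibroblast monolayer depositing Alexa488-labelled fibronectin into matrix / Amount: 10000 AH1F cells per well / Signal: fluorescence 485/525 nm / Medium: DMEM, 2% serum / Compound: single dose, pinned / Incubation: 1 h cell adhesion before compound, then overnight fibronectin incubation / Reagent: Alexa488-FN, 24 nM final / Read-out: inhibition of fibronectin deposition signal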
HIV Env fusion = inhibitors of HIV-1 Env-driven cell-cell fusion, primary screen, HeLa-JRFL effector, CEM21 target cells, luciferase | inhibition, % at 12.3 µM | hit rate 1.1% among 360,000 | AID 651610, 2012;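 active = mean replicate inhibition score of at least 50 and every replicate individually at or above 50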;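 note: 0% = plate neutral controls and 100% = maraviroc near 300 nM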
FGF22 binding-2 = binders of human FGF22 protein, dose response, FGF22 synaptogenesis inhibitor project, biophysical, thermal shift, cherry-pick retest | shares compounds with FGF22 binding-1 | recombinant FGF22 thermal shift, SYPRO orange fluorescence | thermal shift activity, °C (ΔTm) at 38 µM | hit rate 2% among 1,000;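 active = fitted rise in melting shift crosses a set limit at or below the top valid dose tested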
FGF22 TSA = binders of human FGF22 protein, dose response, FGF22 synaptogenesis inhibitor project, biophysical, thermal shift, dry powder; Tm shift (activity), % at 38 µM; 50 tested, under 10 active; shares compounds with FGF22 binding-1; AID 743017, 2013; Thermal shift assay, SYPRO orange, melting temperature shift;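 active = compounds whose fitted dose curve of melting temperature shift rises past a set threshold within the tested doses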
SYPRO no-protein = compound-only thermal shift signal without protein, dose response, artefact control for FGF22 binder project, biochemical, cherry-picked samples, RT-PCR instrument; AC50, µM (highest dose often 38 µM); hit rate 2% among 1,000; AID 743019, 2013; compound-only SYPRO orange thermal shift counter-screen, no protein; shares compounds with FGF22 binding-1;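 active = rising signal whose fitted curve reaches the 0.54 level within the top valid dose, showing a melting point, actives reach about 13 µM in these data; inactive = the rest, including activity in the opposite direction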; note: value is where the raw curve crosses a fixed level and not half-maximal
* hit, by the source's call; i = inactive; nt = no result given; [ ] = dose if it differs, or a comment. Only some compounds are listed: those with a hit (about 3.1% of all), similar ones and a draw of the others.

SMILES	PAX8 inh HTS	EWS-Fli inh	FGF22 binding-1	PGC1a acetyl inh	FN deposition inh	HIV Env fusion	FGF22 binding-2	SYPRO no-protein	others
CC1C=NC(S(=O)(=O)N2CC[C@@H]3[C@@H](CO)N(C)c4ccc(-c5ccc(F)cc5)cc4[C@@H]32)=N1 (stereo partly specified)	-8	14	2.0*	2	10	nt	nt	i
CCCNC(=O)COC(=O)c1ccccc1C(=O)N(C)C1CCCCC1	23	-6	14*	-6	-19	3	-0.085	i	FGF22 TSA=0
C[C@H]1CN([C@@H](C)CO)C(=O)Cc2cc(NC(=O)Nc3ccc(C(F)(F)F)cc3)ccc2O[C@@H]1CN(C)S(=O)(=O)c1cccs1	17	-7	0	-11	nt	-7[16.7 µM]	nt	nt
COC(=O)/C(=C\Nc1ccc(OC)cc1)NC(=O)c1ccc(Cl)cc1Cl	nt	nt	nt	-3	nt	nt	nt	nt
CCOC(=O)c1sc(NC(=O)Nc2ccccc2)cc1C	-208	-39	2.1*	nt	4	i	-0.38	i
Cc1cc(-c2ccccc2)nc(N/N=C/c2ccc(O)cc2)n1	-107	-9	0	1	1	-36	nt	nt
C[C@@H]1CN([C@@H](C)CO)C(=O)c2cccc(NS(=O)(=O)c3ccc(F)cc3)c2O[C@@H]1CN(C)S(=O)(=O)c1ccc(Cl)cc1	nt	2	0	-1	nt	9[16.7 µM]	nt	nt
C[C@@H]1CCCCO[C@H](CN(C)S(=O)(=O)c2ccccc2)[C@@H](C)CN([C@H](C)CO)C(=O)c2cc(N(C)C)ccc2O1	-7	-4	-1	-17	nt	23[16.7 µM]	nt	nt
CCCCNC(=O)C1c2cc(OC)c(OC)cc2C(=O)N(C)C1c1cccs1 (stereo unspecified)	6	6	3.6*	-3	nt	-8	-0.059	i
O=C(Nc1ccc(C(=O)O)cc1)Nc1ccc([N+](=O)[O-])cc1	7	16	1.9*	16	2	9	0.089	i
O=C(NCC1CCOCC1)c1ccc2nc(Cc3cccc(Cl)c3)oc2c1	-117	-45	1.4*	nt	nt	8	0.33	i
Cc1ccccc1-c1ccc([C@@H]2[C@H](CO)N3CCCCN(C(=O)Nc4cccc(F)c4)C[C@@H]23)cc1	108*	61*	0	-52	nt	nt	nt	nt
CO[C@@H]1CN(C)C(=O)c2cc(NC(=O)C3CCCC3)ccc2OC[C@H](C)NC[C@@H]1C	0	-11	0	nt	-5	nt	nt	nt
Oc1ccc(-c2nnc(Nc3cccc(O)c3)c3ccccc23)cc1	9	4	1.9*	-46	14	-21	-0.14	i
Cc1nc2nc(C)c(CCC(=O)N3CCN(c4ccccn4)CC3)c(C)n2n1	nt	nt	nt	-28	-3	-5	nt	nt
Cc1cccc([C@@H]2[C@@H]3C(=O)N(Cc4ccccc4)C(=O)[C@@H]3[C@]3(Cc4ccccc4)C(=O)N(c4ccccc4)C(=O)N23)c1	-14	7	0	-8	-2	-64	nt	nt
O=C(Nc1cc(Cl)cc(Cl)c1)N[C@@H]1CC[C@@H](CCNS(=O)(=O)c2cccc(F)c2)O[C@H]1CO	5	6	2.6*	1	-2	17[16.7 µM]	-0.22[42 µM]	i	FGF22 TSA=0
O=C(O/N=C1\CCCc2ccccc21)C1CC1	-3	3	2.7*	4	-6	6	0.067	i
O=C(C[C@H]1CC[C@@H]2[C@H](COC[C@@H](O)CN2Cc2nccs2)O1)NCc1ccccc1F	-8	2	6.6*	-2	-8	nt	0.048[42 µM]	i
CCNC(=O)C[C@H]1CC[C@@H]2[C@H](COC[C@H](O)CN2C(=O)C2CCOCC2)O1	1	-2	27*	-5	-11	-13[16.7 µM]	0.056	i
CCN(CC)c1ccc(/C=N/NC(=O)c2c[nH]c3ccccc23)cc1	-5	-1	1.8*	nt	4	4	-0.099	i
C/C=C/c1ccc([C@@H]2[C@H](CO)N(C(=O)CN(C)C)C23CN(C(=O)C2CCCCC2)C3)cc1	-1	12	nt	-6	nt	-7[16.7 µM]	nt	nt
Cn1nnnc1SCC(=O)NNC(=O)c1ccc(F)cc1	8	6	42	-2	-7	10	nt	nt
Cn1cnc(S(=O)(=O)N2C[C@H](O)COC[C@@H]3O[C@@H](CC(=O)NCc4ccc(F)cc4)CC[C@H]32)c1	3	4	3.0*	-5	0	nt	0.11[42 µM]	i
O=C(Nc1ccc(F)cc1)N[C@@H]1CC[C@H](CCn2cc(-c3ccc(F)cc3)nn2)O[C@H]1CO	2	-2	2.4*	-11	nt	1[16.7 µM]	-0.2[42 µM]	i
SMILES	PAX8 inh HTS	EWS-Fli inh	FGF22 binding-1	PGC1a acetyl inh	FN deposition inh	HIV Env fusion	FGF22 binding-2	SYPRO no-protein	others
C[C@@H]1CN([C@H](C)CO)C(=O)Cc2cc(NC(=O)Nc3cccc4ccccc34)ccc2O[C@H]1CN(C)S(=O)(=O)c1cn(C)cn1	-7	9	0	2	-10	0[16.7 µM]	nt	nt
Cc1ccc(S(=O)(=O)Nc2ccc3c(c2)C(=O)N([C@H](C)CO)C[C@@H](C)[C@@H](CN(C)Cc2ccc(Cl)c(Cl)c2)OCCCC[C@H](C)O3)cc1	55	3	0	13	2	nt	nt	nt
COc1cccc(NC(=O)OCCN2CCN(Cc3ccccc3)CCC2=O)c1	-7	-10	1.5*	-3	-20	-4	0.16	i
CCC(C)[C@H](NC(=O)N1CCn2c1nc1ccccc12)C(=O)NCCc1ccccc1 (stereo partly specified)	7	nt	14*	3	6	9	0.016	i
O=[N+]([O-])c1ccc2nc(-c3ccccc3)[nH]c2c1	-241	-85	1.7*	nt	-15	-126	-0.04	i
O=C(O)c1cccc(NS(=O)(=O)c2ccc(-c3ccc(S(=O)(=O)Nc4cccc(C(=O)O)c4)cc3)cc2)c1	11	11	21*	nt	-6	-4	-0.46	i
COc1cccc(NC(=O)C[C@@H]2CC[C@@H]3[C@@H](COc4ccc(NC(=O)C5CCCC5)cc4C(=O)N3C)O2)c1	1	36	0	4	-7	nt	nt	nt

Screening results deposited in PubChem BioAssay by Broad Institute.
